Active and inactive are the calls of the source. No cut-off for these calls is given here.
Columns and labels:
[1] = tested on: Classical swine fever virus; experiment: Antiviral activity against CSFV infected in SK6 cells assessed as reduction of pseudo-plaque formation after 2 days by immunoperoxidase monolayer assay; format: functional, organism-based; conditions: 48 h
[2] = Cytotoxicity against SK6 cells assessed as reduction in cell viability after 2 days by MTS method; format: cell-based, Sus scrofa; conditions: pig; for Activity: 48 h; for CC50 at 48 h: SK6 cells
Method in brief: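 SK6 viability by MTS (CellTiter 96 AQueous) assay; CC50 is the concentration reducing viability by 50%, taken from the dose-response curve.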

[3] = Selectivity index, ratio of CC50 for SK6 cells to IC50 for CSFV; format: toxicity; conditions: pig, read-out: Ratio CC50/IC50
Method in brief: (§1)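 Selectivity index is CC50/IC50, taken from the cell viability assay (SK6 by MTS, Huh-7.5 by MTT) and the matching pseudo-plaque reduction assay.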

[4] = tested on: Hepatitis C virus; experiment: Antiviral activity against HCV Jc1/JFH infected in human Huh7.5 cells assessed as reduction of pseudo-plaque formation after 72 hrs by immunoperoxidase monolayer assay; format: functional, organism-based, Hepacivirus hominis; conditions: for IC50: Huh7.5, 72 h; for Activity: Hepacivirus hominis
Method in brief: (§2)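 Huh-7.5 cells seeded at 1.5 × 10^4 per well, infected next day with Jc1/JFH HCVcc (genotype 2a) at MOI 0.1 for 3 h. Virus removed, medium with compound added; 72 h later cells fixed in cold methanol, permeabilized (0.5% Triton X-100), stained with anti-core antibody (1:300), HRP secondary. Pseudo-plaques counted by microscopy against untreated infected control; IC50 at 50% plaque reduction; three independent experiments.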

[5] = Cytotoxicity against human Huh7.5 cells assessed as reduction in cell viability after 72 hrs by MTT method; format: cell-based
[6] = Selectivity index, ratio of CC50 for Huh7.5 cells to IC50 for HCV Jc1/JFH; format: toxicity; conditions: human, read-out: Ratio CC50/IC50; method in brief: as §1
[7] = tested on: Classical swine fever virus; experiment: Inhibition of CSFV glycosyltransferase in SK6 cells assessed as downregulation of viral E2 levels under non-reducing condition after 48 hrs by Western blot method; format: cell-based
[8] = Effect on actin levels in SK6 cells at 3.75 to 30 uM under non-reducing condition after 48 hrs by Western blot method; format: ADME, cell-based, Sus scrofa; conditions: pig
[9] = Effect on actin levels in human Huh7.5 cells at 3.12 to 75 uM under reducing condition after 48 hrs by Western blot method; format: ADME, cell-based
Method in brief: (§3)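 Huh-7.5 cells infected with HCV (MOI 0.1), washed after 1–6 h, then treated with inhibitor. Lysed in RIPA buffer with protease inhibitors after 48 h (methods; legend gives 72 h p.i.). 20 µg protein run on reducing SDS-PAGE; Western blot probed with anti-E1 mAb (1:2000) and anti-actin (1:1000).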

[10] = tested on: Hepatitis C virus; experiment: (§4) Antiviral activity against HCV genotype 2a JFH1 infected in human Huh7-J20 cells assessed as inhibition of viral entry at 1.56 to 75 uM pretreated for 1 hr with cells followed by viral infection for 3 hrs and subsequent compound washout measured after 72 hrs by SEAP reporter assay; format: functional, organism-based; conditions: Hepacivirus hominis, JFH-1
Method in brief: (§5)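 Huh7-J20 SEAP reporter cells, infected with JFH-1 HCVcc, read-out SEAP chemiluminescence in supernatant after 72 h. Model 1: 1 h compound pretreatment, 3 h infection with compound, then compound-free medium. Model 2: same, with compound kept for the full 72 h. Model 3: 3 h infection, compound added afterwards only. DMSO control; three experiments.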

[11] = tested on: Hepatitis C virus; experiment: as §4, with “of complete” for “of”, “life cycle” for “entry”, “subsequent addition of fresh medium with” for “subsequent”, “compound” for “compound washout”; format: functional, organism-based; conditions: Hepacivirus hominis, JFH-1; method in brief: as §5
[12] = tested on: Hepatitis C virus; experiment: Antiviral activity against HCV genotype 2a JFH1 infected in human Huh7-J20 cells assessed as inhibition of viral RNA replication at 1.56 to 75 uM after 72 hrs by SEAP reporter assay; format: functional, organism-based; conditions: Hepacivirus hominis, JFH-1; method in brief: as §5
[13] = tested on: Hepatitis C virus; experiment: Antiviral activity against HCV genotype 2a JFH1 infected in human Huh7-J20 cells assessed as inhibition of viral assembly at 1.56 to 75 uM after 72 hrs by SEAP reporter assay; format: functional, organism-based; conditions: Hepacivirus hominis, JFH-1; method in brief: as §5
[14] = Cytotoxicity against human Huh7-J20 cells assessed as decrease in cell viability at 1.56 to 75 uM after 72 hrs by MTT assay; format: cell-based
Method in brief: (§6)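 Uninfected Huh7-J17, Huh7-J20 or Huh-7.5 cells incubated with compound, then viability read by MTT. Time stated as 72 h for Huh7-J20 and Huh7-J17, and 48 h for Huh-7.5. Results expressed relative to DMSO-treated cells (100%); CC50 from the dose-response curve.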

[15] = tested on: Hepatitis C virus; experiment: Antiviral activity against HCV infected in human Huh7-J17 cells assessed as inhibition of viral RNA replication at 75 uM after 72 hrs by bright-glo luciferase reporter assay relative to control; format: functional, Hepacivirus hominis
Method in brief: (§7)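 Huh7-J17 replicon cells seeded in 96-well plates together with compound, DMSO or sofosbuvir and incubated 72 h. Cells lysed and luciferase read with Bright-Glo. Values expressed as % of DMSO-treated cells; IC50 from dose-response fit; three experiments.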

[16] = tested on: Hepatitis C virus; experiment: Antiviral activity against HCV infected in human Huh7-J17 cells assessed as inhibition of viral RNA replication after 72 hrs by bright-glo luciferase reporter assay; format: functional, organism-based, Hepacivirus hominis; method in brief: as §7
[17] = Cytotoxicity against human Huh7-J17 cells assessed as decrease in cell viability after 72 hrs by MTT assay; format: cell-based; method in brief: as §6
[18] = tested on: Hepatitis C virus; experiment: Antiviral activity against HCV Jc1/JFH infected in human Huh7.5 cells assessed as downregulation of NS5B gene expression after 48 hrs by RT-PCR method; format: functional, organism-based; conditions: Hepacivirus hominis
Method in brief: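 Huh-7.5 cells infected with HCV (MOI 0.1) for 4 h, washed, then cultured with compound for 48 h. Total RNA isolated; 1 µg reverse-transcribed with an NS5B-specific reverse primer, then PCR for NS5B. Band densitometry expressed as % of untreated infected control.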

[19] = tested on: Classical swine fever virus; experiment: Antiviral activity against CSFV infected in SK6 cells assessed as reduction of pseudo-plaque formation at 9 uM after 2 days by immunoperoxidase monolayer assay relative to control; format: functional; design: scale not given: the % may be the effect or the level left
[20] = tested on: Hepatitis C virus; experiment: Antiviral activity against HCV Jc1/JFH infected in human Huh7.5 cells assessed as reduction of pseudo-plaque formation at 80 uM after 72 hrs by immunoperoxidase monolayer assay relative to control; format: functional, Hepacivirus hominis; design: scale not given: the % may be the effect or the level left; method in brief: as §2
[21] = Effect on actin levels in SK6 cells at 2.5 to 10 uM under non-reducing condition after 48 hrs by Western blot method; format: ADME, cell-based, Sus scrofa; conditions: pig
[22] = Effect on actin levels in human Huh7.5 cells at 6.25 to 100 uM under reducing condition after 48 hrs by Western blot method; format: ADME, cell-based; method in brief: as §3

SMILES	IC50 [1] [µM]	Activity [2]	CC50 at 48 h [2] [µM]	selectivity ratio [3]	IC50 [4] [µM]	CC50 at 72 h [5] [µM]	selectivity ratio [6]	other results
CC(=O)OC[C@H]1O[C@@H](Sc2ccc(NC(=O)CCC(=O)OC[C@H]3O[C@@H](n4ccc(=O)n(C(=O)c5ccccc5)c4=O)[C@H](O[Si](C)(C)C(C)(C)C)[C@@H]3O[Si](C)(C)C(C)(C)C)cn2)[C@H](OC(C)=O)[C@@H](OC(C)=O)[C@@H]1OC(C)=O	13	Dose-dependent effect	45	3.5	45	71	1.6	
CC(=O)OC[C@H]1O[C@@H](Sc2ccc(NC(=O)[C@H]3O[C@@H](n4ccc(=O)[nH]c4=O)[C@H](O[Si](C)(C)C(C)(C)C)[C@@H]3O[Si](C)(C)C(C)(C)C)cn2)[C@H](OC(C)=O)[C@@H](OC(C)=O)[C@H]1OC(C)=O	6	Dose-dependent effect	151	25.2	7	173	24.7	Activity [4]: Dose-dependent effect; inhibition [7]: Dose-dependent effect; Activity [8]: Non-Toxic; Activity [9]: Non-Toxic; inhibition [10]: inactive; inhibition [11]: Active; inhibition [12]: Active; inhibition [13]: Active; Activity [14]: Non-Toxic; inhibition at 75 µM [15]: 90%; IC50 [16]: 3.74 µM; CC50 at 72 h [17]: 245 µM; Activity [18]: Dose-dependent effect
CC(=O)OC[C@H]1O[C@@H](Sc2ccc(NC(=O)CCC(=O)OC[C@H]3O[C@@H](n4ccc(=O)[nH]c4=O)[C@@H]4OC(C)(C)O[C@@H]43)cn2)[C@H](OC(C)=O)[C@@H](OC(C)=O)[C@H]1OC(C)=O	49	Dose-dependent effect	194	4	213	340	1.6	
O=C(Nc1ccc(S[C@@H]2O[C@H](CO)[C@@H](O)[C@H](O)[C@H]2O)nc1)[C@H]1O[C@@H](n2ccc(=O)[nH]c2=O)[C@H](O)[C@@H]1O	370	Dose-dependent effect	380	1	402	420	1.05	
CC(=O)OC[C@H]1O[C@@H](Sc2ccc(NC(=O)[C@H]3O[C@@H](n4ccc(=O)[nH]c4=O)[C@H](O[Si](C)(C)C(C)(C)C)[C@@H]3O[Si](C)(C)C(C)(C)C)cn2)[C@H](OC(C)=O)[C@@H](OC(C)=O)[C@@H]1OC(C)=O	3	Dose-dependent effect	86	28.7	7	135	19.3	Activity [4]: Dose-dependent effect; Activity [19]: >90%; Activity [20]: >90%; inhibition [7]: Dose-dependent effect; Activity [21]: Non-Toxic; Activity [22]: Non-Toxic; inhibition [10]: inactive; inhibition [11]: Active; inhibition [12]: Active; inhibition [13]: Active; Activity [14]: Non-Toxic; inhibition at 75 µM [15]: 90%; IC50 [16]: 4 µM; CC50 at 72 h [17]: 185 µM; Activity [18]: Dose-dependent effect
CC(=O)OC[C@H]1O[C@@H](Sc2ccc(NC(=O)[C@H]3O[C@@H](n4ccc(=O)[nH]c4=O)[C@@H]4OC(C)(C)O[C@@H]43)cn2)[C@H](OC(C)=O)[C@@H](OC(C)=O)[C@H]1OC(C)=O	> 299	Dose-dependent effect	> 353	> 1.2	271	312	1.2	
CC(C)OC(=O)[C@H](C)N[P@](=O)(OC[C@H]1O[C@@H](n2ccc(=O)[nH]c2=O)[C@](C)(F)[C@@H]1O)Oc1ccccc1 [SOFOSBUVIR]					0.26	31	119	IC50 [16]: 0.028 µM; CC50 at 72 h [17]: 23.5 µM
CC(=O)OC[C@H]1O[C@@H](Sc2ccc(NC(=O)[C@H]3O[C@@H](n4ccc(=O)[nH]c4=O)[C@@H]4OC(C)(C)O[C@@H]43)cn2)[C@H](OC(C)=O)[C@@H](OC(C)=O)[C@@H]1OC(C)=O	> 325	Dose-dependent effect	> 380	> 1.2	244	271	1.1	
CC(C)(C)[Si](C)(C)OC[C@H]1O[C@@H](Sc2ccc(NC(=O)[C@H]3O[C@@H](n4ccc(=O)[nH]c4=O)[C@H](O[Si](C)(C)C(C)(C)C)[C@@H]3O[Si](C)(C)C(C)(C)C)cn2)[C@H](OC(=O)c2ccccc2)[C@@H](OC(=O)c2ccccc2)[C@@H]1OC(=O)c1ccccc1	97	Dose-dependent effect	186	1.9	> 236	> 270	> 1.1	
CC(=O)OC[C@H]1O[C@@H](Sc2ccc(NC(=O)[C@H]3O[C@@H](n4ccc(=O)[nH]c4=O)[C@H](O)[C@@H]3O)cn2)[C@H](OC(C)=O)[C@@H](OC(C)=O)[C@@H]1OC(C)=O	320	Dose-dependent effect	350	1.1	373	402	1.1	
CC(=O)OC[C@H]1O[C@@H](Sc2ccc(NC(=O)CCC(=O)OC[C@H]3O[C@@H](n4ccc(=O)[nH]c4=O)[C@@H]4OC(C)(C)O[C@@H]43)cn2)[C@H](OC(C)=O)[C@@H](OC(C)=O)[C@@H]1OC(C)=O	103	Dose-dependent effect	207	2	231	328	1.4	
